Data as given in PubChem BioAssay AID651647 (Sanford-Burnham Center for Chemical Genomics, 2012).
The campaign covered roughly 360,000 compounds. About 220 (0.061%) were called active. This is one part of a sample in which actives are shown more often than they occur. Unmarked numbers belong to inactive results.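 The calls were made as follows: active = GFP/RFP ratio change of at least 30% with cell ATP level not reduced by more than half and red fluorescence within 50% of control; inactive = the rest, inconclusive results apart.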

Target: Matrix metalloproteinase-14 (Homo sapiens) (UniProt P50281)
Test: blockers of MT1-MMP proenzyme processing, primary screen, HT1080 RFP-PRO-GFP cells, GFP/RFP fluorescence (AID 651647)
Conditions: overnight, at 20 µM, stronger effect = higher value, percent of plate control window, DMSO zero
Summary of the method: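 Assay system: HT1080 cells carrying an RFP-PRO-GFP reporter | Dosing: Single dose of 20 µM compound, 1% DMSO final | Incubation: Cells overnight before dosing, compound overnight, 37 °C, 5% CO2 | Evaluation: GFP/RFP fluorescence ratio | Control set: DMSO and RFP-L50D-GFP cell wells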

SMILES | GFP/RFP ratio change
Nc1ccc(Nc2ccccc2)cc1 | 44% (active)
O=P(O)(CP(=O)(c1ccccc1)c1ccccc1)c1ccccc1O | 2.61%
COc1cc(NC(=O)CCS(=O)(=O)c2ccc3c(c2)oc(=O)n3C)cc(OC)c1 | 0.489%
O=c1ccc2c(-c3ccccc3S(=O)(=O)O)c3ccc(O)c(O)c3oc-2c1O | 49.3% (active)
COc1ccc(S(=O)(=O)N2CCC(C(=O)NCCC(=O)NCc3cccc(OC)c3)CC2)cc1 | 0.341%
Cc1cc(C)cc(Oc2nc3c(C)cccn3c(=O)c2/C=C(\C#N)C(=O)NC2CCS(=O)(=O)C2)c1 (stereo not drawn) | -5.71%
O=S(=O)(/C=C/c1ccccc1)NCCc1ccccn1 | 2.57%
COc1ccc(C)cc1NC(=O)CCCN1C(=O)NC(C)(C)C1=O | -3.61%
CC1(C)CC(=O)C(C2=NC(C)(C)Cc3ccccc32)=C(O)C1 | -1.97%
CC(C)CC(=O)N1CCN(Cc2cccc(Cl)c2)CC1 | -0.171%
CCN(CC)C(=O)N1CCN(C(=O)c2ccc(C)cn2)CC1 | 4.93%
CN(CC(=O)Nc1ccccc1F)CC(=O)Nc1ccccc1Br | 7.11%
Cc1cc(OC(=O)c2ccc(Cl)cc2)cc(=O)n1C | 0.208%
O=C(CCc1ccccc1F)N1CCN(c2ccccc2)CC1 | -1.03%
Cc1cc2ccccc2n1CCNC(=O)COc1ccc2ccccc2c1 | 30.8% (active)
CCc1cccc2c(C=C(C#N)C#N)cn(CC(=O)N3CCCCC3)c12 | 0.243%
CCC(C(=O)NCc1ccc(OC)cc1)n1nc(C)n2c(cc3occc32)c1=O (stereo not drawn) | -2.32%
O=c1[nH]snc1-c1c(Cl)cccc1Cl | -2.44%
CN=C1C=C/C(=N/N=c2\ccn(O)cc2C)C=C1C | 61% (active)
O=C(NNc1c2ccccc2nc2ccccc12)c1cc2ccccc2cc1O | 55.7% (active)
CCN1CCN(c2c(Cl)cccc2NC(=O)c2ccc(Br)o2)CC1 | 6.59%
CCN(c1ccccc1)S(=O)(=O)c1ccc2[nH]c(=O)[nH]c2c1 | -1.12%
Cc1cc(OCc2ccc(C(=O)Nc3ccc(C(=O)O)cc3)o2)ccc1Cl | 1.24%
Cc1ccc(C(=O)OCC(=O)Nc2ccc(Cl)cn2)cc1S(=O)(=O)N1CCOCC1 | 2.27%
CC1(C)OC(=O)C2=C(C[C@@H](C3CCCCC3)O[C@@H]2c2ccc(Cl)cc2)O1 | -0.857%

SMILES | GFP/RFP ratio change
O=C(c1cccc(S(=O)(=O)N2CCCC2)c1)N(Cc1ccco1)C1CCS(=O)(=O)C1 (stereo not drawn) | -1.85%
CCOC(=O)c1c(NC(=O)CCCN2CCOCC2)sc2c1CC(C)(C)OC2 | -2.69%
O=C(Cn1cnc2cc([N+](=O)[O-])ccc2c1=O)NC(=O)NCc1ccccc1 | 1.03%
COc1cccc(NC(=O)Cn2c3ccc(F)cc3c3nc4n(c(=O)c32)CCS4)c1 | 1.54%
CS(=O)(=O)c1ccc2nnn(OCC(=O)Nc3cccc(C#N)c3)c2c1 | 0.844%
COc1ccccc1NC1=NC(c2ccc(Cl)cc2)N=C(N)N1 (stereo not drawn) | -2.9%
CCOC(=O)C1CCN(C(=O)Nc2ccc(C)c(Cl)c2)CC1 | 2.62%
CC1CC(C)CN(CCCNC(=O)Cn2ncc3c([nH]c4ccccc43)c2=O)C1 (stereo not drawn) | -6.2%
O=C(Cc1ccccn1)c1ccc(O)cc1O | -2.78%
O=c1[nH]c2ccccc2n2c(-c3ccccc3)nnc12 | 2.93%
Cn1c(=S)sc2ccc3ccccc3c21 | 2.62%
Cc1ccc(Nc2ccccc2N)cc1 | -12%
Cc1ccccc1C(=O)O | -0.112%
CCc1cc(-c2nnn(CCC3COCCO3)c2CC)ccc1-c1cn(Cc2ccc3ccccc3c2)nn1 (stereo not drawn) | 2.05%
CCCC1NC(=S)NC(C)=C1C(C)=O (stereo not drawn) | 5.05%
O=C(Cn1c(-c2cscn2)nc2ccccc21)Nc1ccc(Cl)cc1 | 0.072%
O=C1CCN(Cc2ccccc2)CCN1[C@H](CSc1ccccc1)c1ccccc1 | -2.64%
Cc1ccc2c(c1)N(CC(=O)NCCCN1CCCCC1)C(=O)c1cccnc1O2 | 1.06%
COc1ccc(/C=C2\CCCC3C2=NN(C(=O)c2scnc2C)C3c2ccc(OC)cc2)cc1 (stereo not drawn) | -11.9%
CCC1(C)N(O)C(C)(C)C(c2ccc(OC)cc2)=[N+]1[O-] (stereo not drawn) | 5.6%
COc1c(O)cccc1-c1nnn(CCC(=O)OCC(=O)c2ccccc2)n1 | 4.76%
CC1(c2ccccc2Cl)NC(=O)N(CC(=O)NC(=O)NCc2ccco2)C1=O (stereo not drawn) | -1.98%
O=C(c1cccc(S(=O)(=O)N2CCCCCC2)c1)N1CCN(Cc2ccccc2)CC1 | -4.24%
O=C(NCCCn1ccnc1)C1CCCN(S(=O)(=O)c2cc(Cl)ccc2Cl)C1 (stereo not drawn) | 0.609%
O=C1NC[C@H](CCCCN2C[C@H](Cc3ccc(O)cc3)N(CC3CCCCC3)C(=O)C2=O)N(CCc2ccccc2)C1=O | 1.64%

SMILES | GFP/RFP ratio change
O=C(COC(=O)COc1ccccc1F)Nc1cccc(S(=O)(=O)N2CCCCC2)c1 | 4.15%
CCCCCCN1C[C@H](O)[C@@H](n2cc(C3CC3)nn2)C[C@@H]1c1ccc(Cl)cc1 | 2.78%
CNC(=S)N1CCC(NC(=O)C(Cc2ccc(F)cc2)NC(C)=O)CC1 (stereo not drawn) | -0.719%
CCc1ccnc(NC(=O)Nc2ccc(OCc3ccccc3)cc2)c1 | 3.94%
Cc1cc(-c2nnc(SCC(=O)Nc3ccc(S(N)(=O)=O)cc3)n2N)n[nH]1 | -2.72%
COC(=O)c1ccccc1Oc1c(F)c(F)nc(N2CCOCC2)c1F | 2.7%
O=C(CCN1CCN(C/C=C/c2ccccc2)CC1)Nc1cccc(F)c1 | 5.08%
O=c1cnnc(Nc2ccccc2)[nH]1 | 7.04%
COC1=C/C(=C/c2c(N)n3nc(CC(=O)N4CCOCC4)sc3nc2=O)C=CC1=O | -33.2%
O=[N+]([O-])c1cc(S(=O)(=O)N2CCCC2)ccc1NN=C1CCCC1 | 0.0654%
CCCc1nc(-c2ccccc2O)n(-c2ccccc2)n1 | 1.17%
CCOc1ccc(CCNC(=O)COC(=O)C2CCN(S(=O)(=O)c3ccccc3)CC2)cc1OCC | 2.91%
O=C(c1cccc(Cl)c1)N1CCN(Cc2ccccc2)CC1 | 30.7% (active)
C/C=N/N(c1ccccc1)c1ccccc1 | -0.385%
CC1(C(=O)NCc2ccc3c(c2)OCO3)CCN1CCc1ccccc1 (stereo not drawn) | 2.41%
N#Cc1ccc(-c2nc3c(Cl)cc(C(F)(F)F)cn3c2Cc2ccccc2C(F)(F)F)cc1 | 1.7%
O=C1CCC(C(=O)N2CCC(O)(c3ccccc3)CC2)CN1CCc1ccccc1 (stereo not drawn) | -2.93%
C=CCn1nc(C(=O)OCC)cc1-c1sc(NC(=O)c2ccccc2)nc1C | -9.54%
O=P(O)(CP(=O)(c1ccccc1)c1ccccc1)c1ccccc1 | 35.4% (active)
CCOc1ccc(NC(=O)CN(C)C(=O)CSc2ccccc2)cc1OCC | -8.63%
CC(Sc1nc2cc(Cl)ccc2s1)C(=O)Nc1ccc2c(c1)OCO2 (stereo not drawn) | 3.37%
O=C1Nc2ccccc2NC(c2ccc3c(c2)OCO3)=C1N(Cc1ccc(F)cc1)C(=O)c1ccco1 | 1.27%
CCc1ccc(-c2cc3c(=O)n(CC(=O)NCCCN4CCN(Cc5ccccc5)CC4)nc(C)n3n2)cc1 | -3.13%
CC1(C)CC(O)C(CCC(O)c2ccccc2)C(C)(C)N1 (stereo not drawn) | -4.83%
Cc1ccc(NC(=O)COc2coc(CN3CCc4ccccc4C3)cc2=O)cc1Cl | -6.33%

SMILES | GFP/RFP ratio change
COC(=O)C1C(=O)CC(C)(O)C(C(=O)OC)C1c1ccc2c(c1)OCO2 (stereo not drawn) | 19%
O=C(c1cc2c(s1)CCC2)N1CCN(c2ccccc2)CC1 | -1.39%
COCCCNC(=O)/C(C#N)=C/c1c(N2CCCCCC2)nc2ccccn2c1=O | -0.526%
CCOC(=O)C1C(c2ccc(OC)c(OC)c2)c2c([nH][nH]c2=O)CC1(C)O (stereo not drawn) | 4.39%
CC(=O)c1nn(-c2ccc(C)cc2)cc1C(=O)c1cccc(Br)c1 | 0.8%
COc1ccc(CC(NC(C)=O)C(=O)N2CCN(C(=O)Nc3cccc(Cl)c3)CC2)cc1OC (stereo not drawn) | -3.43%
CCN(CC)C(=O)Oc1ccc(Br)cc1C(=O)Nc1ccc(F)c(Cl)c1 | -4.63%
O=C(NC1CCCC1)C(c1ccc(Cl)cc1)N(C(=O)c1csnn1)C1CC1 (stereo not drawn) | -4.04%
O=C(CSc1nnc(-c2ccc([N+](=O)[O-])cc2)o1)Nc1ccccn1 | 3.02%
Nc1nc(SCc2cccc(Br)c2)n[nH]1 | 6.02%
CCCc1c(C(=O)N/N=C(\C)CCc2ccc(OC)cc2)nnn1-c1nonc1N | 0.35%
O=C(COc1ncnc2c(Cl)cc(Cl)cc12)N1CCN(S(=O)(=O)c2ccccc2)CC1 | -1.19%
CCOC(=O)c1cnc2c(c(C)nn2CC)c1Cl | 2.11%
O=C1c2ccccc2C(=O)N1CC1c2ccccc2CCN1S(=O)(=O)c1ccccc1 (stereo not drawn) | -1.81%
O=C(Nc1ccc(N2CCOCC2)nc1)c1c(F)cccc1F | -1.38%
Cc1ccc(S(=O)(=O)N2CC(C)N(S(C)(=O)=O)C2)cc1 (stereo not drawn) | 0.163%
CN1c2ccc([N+](=O)[O-])cc2C(C)(C)C12C=Cc1cc(C(=O)O)ccc1O2 (stereo not drawn) | 0.611%
O=C(NCCN1CCOCC1)c1ccccc1N1C(=O)[C@@H]2Cc3c([nH]c4ccccc34)C(c3cccc(Cl)c3)N2C1=O (stereo partly drawn) | -1.74%
COc1ccc(C(C)C)cc1-c1ccc2nncn2c1 | 3.27%
CCN(CC(=O)Nc1ccc(NC(C)=O)cc1)C(=O)C1CC(=O)N(c2ccc3c(c2)OCCO3)C1 (stereo not drawn) | 1.76%
CCOC(=O)/C(N=Nc1cc(C(=O)O)cc(C(=O)O)c1)=C(\O)CCl | -3.33%
O=C(O)CC(Cn1cnnn1)c1ccccc1 (stereo not drawn) | -0.417%
Cc1cc(=O)oc2c1ccc1ccccc12 | 0.0995%
